Converted amounts (≈) assume the structure as drawn.
Columns and labels:
Type in all cases: functional
Klebsiella pneumoniae [1] = assay: Antimicrobial activity against ESBL-negative Klebsiella pneumoniae by broth microdilution method
How it was run: (§1)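 Clinical isolates were tested by CLSI broth microdilution in unsupplemented cation-adjusted Mueller-Hinton broth. The read-out was the MIC, reported as MIC90 (μg/ml) per species or phenotypic group. Ceftriaxone, levofloxacin and imipenem were run in parallel as comparators.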

Enterobacter cloacae = assay: Antimicrobial activity against ESBL-negative Enterobacter cloacae by broth microdilution method; how it was run: as §1
Staphylococcus aureus [2] = assay: Antimicrobial activity against vancomycin-resistant Staphylococcus aureus by broth microdilution method
How it was run: (§2)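 Isolates of the stated resistance phenotype were tested by CLSI broth microdilution in unsupplemented cation-adjusted Mueller-Hinton broth. Ceftaroline was compared with ceftriaxone, levofloxacin and imipenem. Activity was expressed as MICs (MIC90 in μg/ml).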

Streptococcus pneumoniae [3] = assay: Antimicrobial activity against levofloxacin-resistant Streptococcus pneumoniae by broth microdilution method
How it was run: (§3)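 CLSI broth microdilution in cation-adjusted Mueller-Hinton broth with 3% lysed horse blood, against streptococcal clinical isolates of the stated phenotype. Ceftaroline was compared with ceftriaxone, levofloxacin and imipenem. Activity was expressed as MICs (MIC90 in μg/ml).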

Haemophilus influenzae [4] = assay: Antimicrobial activity against beta-lactamase-positive Haemophilus influenzae by broth microdilution method
How it was run: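 H. influenzae isolates were tested by CLSI broth microdilution using Haemophilus test medium. The MIC was read and MIC90 (μg/ml) reported for the group. Ceftriaxone, levofloxacin and imipenem served as comparators.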

Pseudomonas aeruginosa [5] = assay: Antimicrobial activity against multidrug resistant Pseudomonas aeruginosa by broth microdilution method; how it was run: as §2
[6] = fT>MIC Enterobacteriaceae infected mouse model for 1-log kill
Escherichia coli [7] = assay: Antimicrobial activity against ESBL-positive Escherichia coli by broth microdilution method; how it was run: as §1
Proteus vulgaris = assay: Antimicrobial activity against Proteus vulgaris by broth microdilution method; how it was run: as §1
Salmonella sp. = assay: Antimicrobial activity against Salmonella spp. by broth microdilution method; how it was run: as §1
Streptococcus pneumoniae [8] = assay: Antimicrobial activity against penicillin-intermediate Streptococcus pneumoniae by broth microdilution method; how it was run: as §3
Enterococcus faecalis [9] = assay: Antimicrobial activity against Enterococcus faecalis by broth microdilution method; how it was run: as §1
[10] = system: Stenotrophomonas maltophilia; assay: Antimicrobial activity against Stenotrophomonas maltophilia by broth microdilution method; how it was run: as §1
Enterococcus faecium [11] = assay: Antimicrobial activity against Enterococcus faecium by broth microdilution method; how it was run: as §1
Shigella sp. = assay: Antimicrobial activity against Shigella spp. by broth microdilution method; how it was run: as §1
Corynebacterium jeikeium = assay: Antimicrobial activity against Corynebacterium jeikeium by broth microdilution method; how it was run: as §1
Escherichia coli [12] = assay: Antimicrobial activity against ESBL-negative Escherichia coli by broth microdilution method; how it was run: as §1
Staphylococcus aureus [13] = assay: Antimicrobial activity against methicillin-susceptible Staphylococcus aureus by broth microdilution method; how it was run: as §1
Serratia marcescens = assay: Antimicrobial activity against Serratia marcescens by broth microdilution method; how it was run: as §1
Enterococcus faecalis [14] = assay: Antimicrobial activity against vancomycin-susceptible Enterococcus faecalis by broth microdilution method; how it was run: as §1
Burkholderia cepacia = assay: Antimicrobial activity against Burkholderia cepacia by broth microdilution method; how it was run: as §1
Staphylococcus aureus [15] = assay: Antimicrobial activity against methicillin-resistant Staphylococcus aureus by broth microdilution method; how it was run: as §2
Streptococcus pneumoniae [16] = assay: Antimicrobial activity against penicillin-resistant Streptococcus pneumoniae by broth microdilution method; how it was run: as §3
Pseudomonas aeruginosa [17] = assay: Antimicrobial activity against Pseudomonas aeruginosa by broth microdilution method; how it was run: as §1
Streptococcus viridans = assay: Antimicrobial activity against Streptococcus viridans group clinical isolate by broth microdilution method
How it was run: (§4)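 Streptococcal isolates were tested by CLSI broth microdilution in cation-adjusted Mueller-Hinton broth supplemented with 3% lysed horse blood. The read-out was the MIC, with MIC90 (μg/ml) reported per group. Ceftriaxone, levofloxacin and imipenem served as comparators.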

Streptococcus pyogenes [18] = assay: Antimicrobial activity against macrolide-susceptible Streptococcus pyogenes by broth microdilution method; how it was run: as §3
Streptococcus pneumoniae [19] = assay: Antimicrobial activity against penicillin-susceptible Streptococcus pneumoniae by broth microdilution method; how it was run: as §4
Haemophilus influenzae [20] = assay: Antimicrobial activity against beta-lactamase-negative Haemophilus influenzae by broth microdilution method
How it was run: (§5)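 CLSI broth microdilution in Haemophilus test medium (cation-adjusted Mueller-Hinton base) against clinical H. influenzae isolates of the stated phenotype. Ceftaroline was compared with ceftriaxone, levofloxacin and imipenem. Activity was expressed as MICs (MIC90 in μg/ml).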

Staphylococcus [21] = assay: Antimicrobial activity against methicillin-resistant coagulase-negative Staphylococcus by broth microdilution method; how it was run: as §2
Providencia rettgeri = assay: Antimicrobial activity against Proteus rettgeri by broth microdilution method; how it was run: as §1
Streptococcus agalactiae = assay: Antimicrobial activity against Streptococcus agalactiae by broth microdilution method; how it was run: as §4
Klebsiella pneumoniae [22] = assay: Antimicrobial activity against ESBL-positive Klebsiella pneumoniae by broth microdilution method; how it was run: as §1
Morganella morganii = assay: Antimicrobial activity against Morganella morganii by broth microdilution method; how it was run: as §1
Providencia stuartii = assay: Antimicrobial activity against Proteus stuartii by broth microdilution method; how it was run: as §1
[23] = fT>MIC Staphylococcus aureus infected mouse model for 1-log kill
Klebsiella aerogenes = assay: Antimicrobial activity against ESBL-negative Enterobacter aerogenes by broth microdilution method; how it was run: as §1
Listeria monocytogenes = assay: Antimicrobial activity against Listeria monocytogenes by broth microdilution method; how it was run: as §1
Enterococcus faecium [24] = assay: Antimicrobial activity against vancomycin-susceptible Enterococcus faecium by broth microdilution method; how it was run: as §1
Proteus mirabilis = assay: Antimicrobial activity against Proteus mirabilis by broth microdilution method; how it was run: as §1
Moraxella catarrhalis = assay: Antimicrobial activity against Moraxella catarrhalis by broth microdilution method; how it was run: as §1
Haemophilus influenzae [25] = assay: Antimicrobial activity against beta-lactamase-negative ampicillin resistant Haemophilus influenzae by broth microdilution method; how it was run: as §5
[26] = fT>MIC Streptococcus pneumoniae infected mouse model for 1-log kill
Staphylococcus [27] = assay: Antimicrobial activity against methicillin-susceptible coagulase-negative Staphylococcus by broth microdilution method; how it was run: as §1
Staphylococcus aureus [28] = assay: Antimicrobial activity against vancomycin-intermediate Staphylococcus aureus by broth microdilution method; how it was run: as §1
Streptococcus pyogenes [29] = assay: Antimicrobial activity against macrolide-resistant Streptococcus pyogenes by broth microdilution method; how it was run: as §3

## CCO/N=C(\C(=O)N[C@@H]1C(=O)N2C(C(=O)[O-])=C(Sc3nc(-c4cc[n+](C)cc4)cs3)CS[C@H]12)c1nsc(NP(=O)(O)O)n1 [CEFTAROLINE FOSAMIL]
Klebsiella pneumoniae [1]
  MIC50: 0.06 µg/mL (≈ 0.0876 µM)
  MIC90: 0.25 µg/mL (≈ 0.365 µM)
Enterobacter cloacae
  MIC50: 0.12 µg/mL (≈ 0.175 µM)
  MIC90: 0.5 µg/mL (≈ 0.73 µM)
Staphylococcus aureus [2]
  MIC: 0.5 µg/mL (≈ 0.73 µM)
Streptococcus pneumoniae [3]
  MIC50: 0.03 µg/mL (≈ 0.0438 µM)
  MIC90: 0.25 µg/mL (≈ 0.365 µM)
Haemophilus influenzae [4]
  MIC: 0.015 µg/mL (≈ 0.0219 µM)
  MIC50: 0.015 µg/mL (≈ 0.0219 µM)
  MIC90: 0.06 µg/mL (≈ 0.0876 µM)
Pseudomonas aeruginosa [5]
  MIC50: 16 µg/mL (≈ 23.4 µM)
[6]
  fT>MIC: 41%
Escherichia coli [7]
  MIC50: > 32 µg/mL
  MIC90: > 32 µg/mL
Proteus vulgaris
  MIC50: 16 µg/mL (≈ 23.4 µM)
  MIC90: > 32 µg/mL
Salmonella sp.
  MIC50: 0.12 µg/mL (≈ 0.175 µM)
  MIC90: > 32 µg/mL
Streptococcus pneumoniae [8]
  MIC50: 0.03 µg/mL (≈ 0.0438 µM)
  MIC90: 0.06 µg/mL (≈ 0.0876 µM)
Enterococcus faecalis [9]
  MIC50: 2 µg/mL (≈ 2.92 µM)
  MIC90: 4 µg/mL (≈ 5.84 µM)
[10]
  MIC50: > 32 µg/mL
  MIC90: > 32 µg/mL
Enterococcus faecium [11]
  MIC50: 32 µg/mL (≈ 46.7 µM)
  MIC90: > 32 µg/mL
Shigella sp.
  MIC50: 0.03 µg/mL (≈ 0.0438 µM)
  MIC90: 0.12 µg/mL (≈ 0.175 µM)
Corynebacterium jeikeium
  MIC50: > 32 µg/mL
  MIC90: > 32 µg/mL
Escherichia coli [12]
  MIC50: 0.06 µg/mL (≈ 0.0876 µM)
  MIC90: 1 µg/mL (≈ 1.46 µM)
Staphylococcus aureus [13]
  MIC: 0.25 µg/mL (≈ 0.365 µM)
  MIC50: 0.25 µg/mL (≈ 0.365 µM)
  MIC90: 0.25 µg/mL (≈ 0.365 µM)
Serratia marcescens
  MIC: 0.5 µg/mL (≈ 0.73 µM)
  MIC50: 0.5 µg/mL (≈ 0.73 µM)
  MIC90: 8 µg/mL (≈ 11.7 µM)
Enterococcus faecalis [14]
  MIC: 1 µg/mL (≈ 1.46 µM)
  MIC50: 1 µg/mL (≈ 1.46 µM)
  MIC90: 4 µg/mL (≈ 5.84 µM)
Burkholderia cepacia
  MIC50: > 32 µg/mL
  MIC90: > 32 µg/mL
Staphylococcus aureus [15]
  MIC: 0.5 µg/mL (≈ 0.73 µM)
  MIC50: 0.5 µg/mL (≈ 0.73 µM)
  MIC90: 1 µg/mL (≈ 1.46 µM)
Streptococcus pneumoniae [16]
  MIC50: 0.25 µg/mL (≈ 0.365 µM)
  MIC90: 0.5 µg/mL (≈ 0.73 µM)
Pseudomonas aeruginosa [17]
  MIC50: 16 µg/mL (≈ 23.4 µM)
  MIC90: > 32 µg/mL
Streptococcus viridans
  MIC: 0.015 µg/mL (≈ 0.0219 µM)
  MIC50: 0.015 µg/mL (≈ 0.0219 µM)
  MIC90: 0.12 µg/mL (≈ 0.175 µM)
Streptococcus pyogenes [18]
  MIC: 0.015 µg/mL (≈ 0.0219 µM)
  MIC50: 0.015 µg/mL (≈ 0.0219 µM)
  MIC90: 0.015 µg/mL (≈ 0.0219 µM)
Streptococcus pneumoniae [19]
  MIC: 0.015 µg/mL (≈ 0.0219 µM)
  MIC50: 0.015 µg/mL (≈ 0.0219 µM)
  MIC90: 0.015 µg/mL (≈ 0.0219 µM)
Haemophilus influenzae [20]
  MIC: 0.015 µg/mL (≈ 0.0219 µM)
  MIC50: 0.015 µg/mL (≈ 0.0219 µM)
  MIC90: 0.015 µg/mL (≈ 0.0219 µM)
Staphylococcus [21]
  MIC50: 0.25 µg/mL (≈ 0.365 µM)
  MIC90: 0.5 µg/mL (≈ 0.73 µM)
Providencia rettgeri
  MIC50: 1 µg/mL (≈ 1.46 µM)
  MIC90: 4 µg/mL (≈ 5.84 µM)
Streptococcus agalactiae
  MIC: 0.015 µg/mL (≈ 0.0219 µM)
  MIC50: 0.015 µg/mL (≈ 0.0219 µM)
  MIC90: 0.015 µg/mL (≈ 0.0219 µM)
Klebsiella pneumoniae [22]
  MIC50: 32 µg/mL (≈ 46.7 µM)
  MIC90: > 32 µg/mL
Morganella morganii
  MIC50: > 32 µg/mL
  MIC90: > 32 µg/mL
Providencia stuartii
  MIC50: 1 µg/mL (≈ 1.46 µM)
  MIC90: 4 µg/mL (≈ 5.84 µM)
[23]
  fT>MIC: 33%
Klebsiella aerogenes
  MIC50: 0.12 µg/mL (≈ 0.175 µM)
  MIC90: > 32 µg/mL
Listeria monocytogenes
  MIC50: 4 µg/mL (≈ 5.84 µM)
  MIC90: 4 µg/mL (≈ 5.84 µM)
Enterococcus faecium [24]
  MIC50: 1 µg/mL (≈ 1.46 µM)
  MIC90: 16 µg/mL (≈ 23.4 µM)
Proteus mirabilis
  MIC50: 0.06 µg/mL (≈ 0.0876 µM)
  MIC90: 4 µg/mL (≈ 5.84 µM)
Moraxella catarrhalis
  MIC50: 0.12 µg/mL (≈ 0.175 µM)
  MIC90: 0.25 µg/mL (≈ 0.365 µM)
Haemophilus influenzae [25]
  MIC50: 0.12 µg/mL (≈ 0.175 µM)
  MIC90: 0.25 µg/mL (≈ 0.365 µM)
[26]
  fT>MIC: 43%
Staphylococcus [27]
  MIC50: 0.06 µg/mL (≈ 0.0876 µM)
  MIC90: 0.25 µg/mL (≈ 0.365 µM)
Staphylococcus aureus [28]
  MIC50: 1 µg/mL (≈ 1.46 µM)
  MIC90: 1 µg/mL (≈ 1.46 µM)
Streptococcus pyogenes [29]
  MIC: 0.015 µg/mL (≈ 0.0219 µM)
  MIC50: 0.015 µg/mL (≈ 0.0219 µM)
  MIC90: 0.015 µg/mL (≈ 0.0219 µM)

Source: ChEMBL document CHEMBL1629657, “In vitro antimicrobial activity of a new cephalosporin, ceftaroline, and determination of quality control ranges for MIC testing” (2009)
